Assay results collected from several papers.
Compare with care: the assays were run in different laboratories.
Target: Serine/threonine-protein kinase 4 (STK4, Homo sapiens, UniProt Q13043)
One construct used (Q13043 1-487): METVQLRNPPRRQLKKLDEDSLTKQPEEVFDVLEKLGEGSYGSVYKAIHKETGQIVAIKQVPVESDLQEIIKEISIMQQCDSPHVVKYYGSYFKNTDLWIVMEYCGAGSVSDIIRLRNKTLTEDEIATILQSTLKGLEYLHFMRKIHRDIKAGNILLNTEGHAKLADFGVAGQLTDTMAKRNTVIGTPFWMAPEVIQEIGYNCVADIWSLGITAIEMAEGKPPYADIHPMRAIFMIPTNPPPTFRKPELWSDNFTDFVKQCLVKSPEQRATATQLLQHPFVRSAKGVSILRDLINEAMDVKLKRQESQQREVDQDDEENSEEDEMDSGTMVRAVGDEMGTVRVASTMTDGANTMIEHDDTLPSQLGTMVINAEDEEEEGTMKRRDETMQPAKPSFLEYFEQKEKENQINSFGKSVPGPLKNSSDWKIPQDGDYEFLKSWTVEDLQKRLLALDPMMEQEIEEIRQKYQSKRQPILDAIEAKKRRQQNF

CO[C@@H]1[C@H](N(C)C(=O)c2ccccc2)C[C@H]2O[C@]1(C)n1c3ccccc3c3c4c(c5c6ccccc6n2c5c31)C(=O)NC4  inhibition (enzyme activity; inhibitor; 1 µM): 78%
COc1ccc2[nH]c3c4[nH]c5ccc(OC)cc5c4c4c(c3c2c1)C(=O)NC4=O  remaining binding (binding; competition with immobilised ligand; 1 µM): 100%
Cc1cc(O)c(-c2ccc([C@@H](C)CN(C)C)cc2)c2c1[nH]c(=O)c1sccc12  inhibition (enzyme activity; inhibitor; 0.1 µM): -0.517%
C=CC(=O)N1CCC([C@@H]2CCNc3c(C(N)=O)c(-c4ccc(Oc5ccccc5)cc4)nn32)CC1  inhibition (enzyme activity; inhibitor; 1 µM): 0%
CN1CCN(C(=O)c2ccc(NC(=O)Nc3ccc(N(C)c4ccnc(Nc5ccc(CS(C)(=O)=O)cc5)n4)cc3)cc2)CC1  remaining binding (binding; competition with immobilised ligand; 1 µM): 96%
C1=C/COCc2cc(ccc2OCCN2CCCC2)Nc2nccc(n2)-c2cccc(c2)COC/1  remaining signal (cell-free assay; 0.1 µM): 100%
C#Cc1cc(-c2cc(Nc3nc(N[C@@H](C)c4ccc(F)cn4)ncc3Cl)n[nH]2)ccc1C=O  inhibition (enzyme activity; inhibitor; 0.2 µM): 54.5%
COc1ccc2oc(-c3ccc4nc(N)oc4c3)c/c(=N\c3ccccc3NC(=O)CCN)c2c1  remaining binding (binding; 1 µM): 111%
CCCCC(=O)Nc1ccc(-c2ccc3ncn(CCC)c(=O)c3c2)cn1  remaining binding (binding; competition with immobilised ligand; 0.5 µM): 95%
